CASP6 VEID inh = human caspase-6 inhibitors, primary screen, biochemical, VEID-R110 fluorescence, single point, set 2; P55212; purified caspase-6, Z-VEID-R110 cleavage fluorescence; inhibition, % at 12.5 µM; hit rate 0.53% among 350,000; AID 686996, 2013;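 active means mean inhibition across replicates at least about 35%, with every replicate also reaching that limit, limit read from the data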
TDP2 absorb = human TDP2 enzyme inhibitors, primary screen, biochemical, epi absorbance, recombinant enzyme. hit rate 0.34% among 370,000. inhibition, % at 12.8 µM. T5PNP hydrolysis, p-nitrophenol absorbance 415 nm. Tyrosyl-DNA phosphodiesterase 2 (Homo sapiens), O95551;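 active means inhibition above the mean of all tested compounds plus 3 SD, set per campaign, cut at about 25% in these data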
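Test system: Human TDP2 enzyme | Reagent: 5 mM T5PNP | Compound dosing: 12.8 µM single point, 1% DMSO | Incubation: Enzyme reaction with compound for 2 h at 37 °C | Technique: p-Nitrophenol epi absorbance | Read-out: % inhibition relative to enzyme-containing and enzyme-free wells | Benchmarks: High control without enzyme, low control DMSO plus TDP2 | Replicates: Singlicate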
MBD2 DNA inh = inhibitors of MBD2 binding to methylated DNA, primary screen, biochemical, TR-FRET, DNA-binding domain, human. MBD2 binding to methylated oligonucleotide. inhibition, % at 4.4 µM. hit rate 0.31% among 370,000. AID 686964, 2013; in the data active means inhibition above about 13%
NSD2 HMT inh = NSD2 histone methyltransferase inhibitors, primary screen, biochemical, AlphaScreen, single concentration, set 2 | Histone-lysine N-methyltransferase NSD2 (Homo sapiens), O96028 | NSD2 peptide methylation, 120 min | inhibition, % at 12.5 µM | hit rate 0.54% among 310,000 | AID 743445, 2014; in the data active means inhibition above about 50%
LEDGF integ inh = blockers of LEDGF/p75-dependent integrase strand transfer – biochemical, TR-FRET, high throughput, primary screen; HIV-1 integrase (with human LEDGF/p75); TR-FRET IN-LEDGF/p75 DNA integration, Eu/Cy5; AID 743269, 2014; hit rate 0.64% among 370,000; inhibition, % at 3.7 µM;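 active means inhibition above the screen-wide mean plus 3 SD, cut at about 13% in these data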;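 further: signal is the Cy5 over europium emission ratio at 671 and 618 nm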
UHRF1 binding = UHRF1 methylated DNA binding inhibitors, primary screen, counter-screen for MBD2 inhibitor project, biochemical, TR-FRET, human UHRF1, single concentration. E3 ubiquitin-protein ligase UHRF1 (Homo sapiens), Q96T88. UHRF1 binding to methylated oligo. inhibition, % at 4.4 µM. hit rate 0.75% among 370,000; in the data active means inhibition above about 21%;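 further: UHRF1 SRA domain binding a hemimethylated CpG hairpin DNA probe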
Target sequence (Q96T88 whole entry, looked up, the tested form may be a part): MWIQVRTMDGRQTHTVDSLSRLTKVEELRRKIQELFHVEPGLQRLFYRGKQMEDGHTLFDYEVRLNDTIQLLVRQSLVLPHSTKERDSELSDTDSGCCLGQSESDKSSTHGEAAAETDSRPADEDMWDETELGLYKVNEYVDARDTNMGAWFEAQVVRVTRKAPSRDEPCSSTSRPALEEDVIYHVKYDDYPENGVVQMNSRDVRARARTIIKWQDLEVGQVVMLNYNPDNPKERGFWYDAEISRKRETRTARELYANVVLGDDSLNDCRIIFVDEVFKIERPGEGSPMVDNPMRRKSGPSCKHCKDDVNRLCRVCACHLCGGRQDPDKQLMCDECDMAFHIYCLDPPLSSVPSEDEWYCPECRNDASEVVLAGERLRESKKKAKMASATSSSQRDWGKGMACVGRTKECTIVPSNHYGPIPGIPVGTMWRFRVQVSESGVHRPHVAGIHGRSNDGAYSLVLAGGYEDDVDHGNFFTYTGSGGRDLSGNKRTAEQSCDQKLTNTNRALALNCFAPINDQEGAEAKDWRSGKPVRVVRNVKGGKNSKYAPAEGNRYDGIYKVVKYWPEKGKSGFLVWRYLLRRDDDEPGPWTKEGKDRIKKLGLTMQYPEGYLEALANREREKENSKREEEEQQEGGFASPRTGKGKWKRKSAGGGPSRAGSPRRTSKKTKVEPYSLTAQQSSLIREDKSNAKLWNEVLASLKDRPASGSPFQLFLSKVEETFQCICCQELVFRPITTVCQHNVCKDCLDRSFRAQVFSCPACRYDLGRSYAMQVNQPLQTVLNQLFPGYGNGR
TDP2 inh conf = human TDP2 enzyme inhibitors, retest, confirmation, biochemical, epi absorbance, recombinant enzyme; shares compounds with TDP2 absorb; absorbance read-out; inhibition, % at 12.8 µM; hit rate 22% among 1,100; in the data active means inhibition above about 25%
Numbers stand for hits. A selection: hits, their analogues and other compounds. The true share with any hit is near 1.8%.

O=C1Nc2c(Cl)cc(Cl)cc2C1=O was read as CASP6 VEID inh inactive, TDP2 absorb 49, MBD2 DNA inh inactive, NSD2 HMT inh 118, LEDGF integ inh inactive, UHRF1 binding inactive and TDP2 inh conf 54.
Screening Cc1ccccc1-c1cnc2c(c1)C(=O)N([C@H](C)CO)C[C@@H](C)[C@@H](CN(C)CC1CCOCC1)O2 returned CASP6 VEID inh inactive.
`Nc1ccc2nn(-c3ccccc3)nc2c1` gave CASP6 VEID inh inactive, TDP2 absorb 27, MBD2 DNA inh inactive, NSD2 HMT inh inactive, LEDGF integ inh inactive, UHRF1 binding inactive and TDP2 inh conf inactive.
For COc1cccc(NC(=S)Nc2cccc3ccccc23)c1 the results were CASP6 VEID inh inactive, TDP2 absorb inactive, MBD2 DNA inh inactive, NSD2 HMT inh inactive, LEDGF integ inh inactive and UHRF1 binding inactive.
Screening COc1cccc(N2CCN(Cc3cccnc3)CC2)c1 returned TDP2 absorb 31, MBD2 DNA inh inactive, NSD2 HMT inh inactive, LEDGF integ inh inactive, UHRF1 binding inactive and TDP2 inh conf inactive.
Screening CCCC#Cc1ccc2c(c1)O[C@@H](CN(C)C(=O)c1cnccn1)[C@@H](C)CN([C@@H](C)CO)S2(=O)=O returned CASP6 VEID inh inactive.
C/C=C/c1ccc([C@@H]2[C@H](CO)N(C(=O)CC)C23CN(S(C)(=O)=O)C3)cc1 was read as CASP6 VEID inh inactive.
`CN1C2CCC1CC(N(CCc1ccccc1)C(=O)c1ccc(Cl)cc1)C2` (stereo not drawn) gave CASP6 VEID inh inactive, TDP2 absorb 28, MBD2 DNA inh inactive, NSD2 HMT inh inactive, LEDGF integ inh inactive, UHRF1 binding inactive and TDP2 inh conf inactive.
`C[C@@H](NC(=O)C[C@H]1CC[C@@H]2[C@H](COC[C@H](O)CN2Cc2cc(F)ccc2F)O1)c1ccccc1` gave CASP6 VEID inh inactive.
For Nc1ccc2nn(-c3cccc4ccccc34)nc2c1 the results were TDP2 absorb 36, MBD2 DNA inh inactive, LEDGF integ inh inactive, UHRF1 binding inactive and TDP2 inh conf 36.
COc1cc2nc(N3CCN(c4cc(C)ccc4C)CC3)nc(N)c2cc1OC was read as CASP6 VEID inh inactive, TDP2 absorb inactive, MBD2 DNA inh inactive, NSD2 HMT inh inactive, LEDGF integ inh inactive and UHRF1 binding inactive.
Cc1ccccc1NC(=O)CN1CCN(C)CC1 was read as CASP6 VEID inh inactive, TDP2 absorb 36, MBD2 DNA inh inactive, NSD2 HMT inh inactive, LEDGF integ inh inactive, UHRF1 binding inactive and TDP2 inh conf inactive.
O=c1nccc(Nc2ccccc2)[nH]1 was read as CASP6 VEID inh inactive, TDP2 absorb inactive, MBD2 DNA inh inactive, NSD2 HMT inh inactive, LEDGF integ inh inactive and UHRF1 binding inactive.
c1ccc(Nc2cc(Nc3ccccc3)[nH]n2)cc1 was read as TDP2 absorb 75, MBD2 DNA inh inactive, NSD2 HMT inh inactive, LEDGF integ inh inactive, UHRF1 binding inactive and TDP2 inh conf inactive.
COc1cccc(NC2=C(NCCO)C(=O)c3ccccc3C2=O)c1 was read as CASP6 VEID inh inactive, TDP2 absorb 55, MBD2 DNA inh inactive, NSD2 HMT inh inactive, LEDGF integ inh inactive, UHRF1 binding inactive and TDP2 inh conf inactive.
Cc1cc(Cl)ccc1OCCCC(=O)OCC(=O)c1c(N)n(C)c(=O)n(C)c1=O was read as CASP6 VEID inh inactive, TDP2 absorb inactive, MBD2 DNA inh inactive, NSD2 HMT inh inactive, LEDGF integ inh inactive and UHRF1 binding inactive.
For C#CCOc1ccc(/C=C2/C(=O)N(c3cccc(C(=O)O)c3)N=C2C)cc1OC the results were CASP6 VEID inh inactive, TDP2 absorb 71, MBD2 DNA inh inactive, NSD2 HMT inh inactive, LEDGF integ inh inactive, UHRF1 binding inactive and TDP2 inh conf inactive.
O=C(O)COCC(=O)Nc1cc(C(F)(F)F)cc(C(F)(F)F)c1 was read as CASP6 VEID inh inactive, TDP2 absorb 26, MBD2 DNA inh inactive, NSD2 HMT inh inactive, LEDGF integ inh inactive, UHRF1 binding inactive and TDP2 inh conf inactive.
Screening O=C(Cc1ccccn1)NCC[C@@H]1CC[C@H](NS(=O)(=O)c2ccc(F)cc2)[C@H](CO)O1 returned CASP6 VEID inh inactive.
`Cc1csc(NC(=O)c2cccnc2Cl)n1` gave CASP6 VEID inh inactive, TDP2 absorb inactive, MBD2 DNA inh inactive, LEDGF integ inh inactive and UHRF1 binding inactive.
Screening O=C(Nc1ccc(C(=O)O)cc1)/C(=C\c1ccco1)NC(=O)c1ccccc1 returned CASP6 VEID inh inactive, TDP2 absorb inactive, MBD2 DNA inh inactive, NSD2 HMT inh inactive, LEDGF integ inh inactive and UHRF1 binding inactive.
Screening O=C(O)CCCNc1cc(N2CCN(C(=O)c3ccco3)CC2)c2noc3c2c1C(=O)c1ccccc1-3 returned CASP6 VEID inh inactive, TDP2 absorb 30, MBD2 DNA inh inactive, NSD2 HMT inh 78, LEDGF integ inh inactive, UHRF1 binding inactive and TDP2 inh conf 27.
For O=C(NC1C(=O)NNC1c1ccccc1)c1ccc(F)cc1 (stereo not drawn) the results were TDP2 absorb 26, MBD2 DNA inh inactive, NSD2 HMT inh inactive, LEDGF integ inh inactive, UHRF1 binding inactive and TDP2 inh conf inactive.
Screening O=C(Cc1ccccn1)NCC[C@@H]1CC[C@H](NC(=O)c2ccccc2F)[C@@H](CO)O1 returned CASP6 VEID inh inactive.
Screening CCOc1ccc2[nH]c3c(NCCO)ncnc3c2c1 returned CASP6 VEID inh inactive, TDP2 absorb 27, MBD2 DNA inh inactive, NSD2 HMT inh inactive, LEDGF integ inh inactive, UHRF1 binding inactive and TDP2 inh conf inactive.
Screening CCCCc1cc(=O)oc2c(CN3CCCC3)c(O)ccc12 returned TDP2 absorb inactive, MBD2 DNA inh inactive, NSD2 HMT inh inactive, LEDGF integ inh inactive and UHRF1 binding inactive.
CC(=O)Nc1cc(-c2ccc(N3CCN(C)CC3)cc2)cn2c(-c3ccccc3)cnc12 was read as CASP6 VEID inh inactive, TDP2 absorb inactive, MBD2 DNA inh inactive, NSD2 HMT inh inactive, LEDGF integ inh inactive and UHRF1 binding inactive.
Screening CC(C)NC(=O)N(C)C[C@H]1Oc2ccc(NS(=O)(=O)c3cn(C)cn3)cc2CC(=O)N([C@@H](C)CO)C[C@@H]1C returned CASP6 VEID inh inactive.
`Cc1nnc(SCc2ccccc2)n(N)c1=O` gave TDP2 absorb 58, MBD2 DNA inh inactive, NSD2 HMT inh inactive, LEDGF integ inh inactive, UHRF1 binding inactive and TDP2 inh conf inactive.
